Reference: ChEMBL document CHEMBL3425449, “Identification of MK-8133: An orexin-2 selective receptor antagonist with favorable development properties” (Bioorg Med Chem Lett, 2015)
In brackets after ≈: the same amount, converted by molar mass. Activity calls are given as the source filed them. The rule behind the calls is not given here.

Key:
[1] = molecular target: T1, Orexin/Hypocretin receptor type 1 (Homo sapiens, UniProt O43613); assay: Antagonist activity against human OX1R expressed in CHOK1 cells assessed as inhibition of orexin A-induced […] Ca2+ mobilization by FLIPR assay; type: functional, cell-based, CHO-K1
T1 sequence (O43613 whole entry): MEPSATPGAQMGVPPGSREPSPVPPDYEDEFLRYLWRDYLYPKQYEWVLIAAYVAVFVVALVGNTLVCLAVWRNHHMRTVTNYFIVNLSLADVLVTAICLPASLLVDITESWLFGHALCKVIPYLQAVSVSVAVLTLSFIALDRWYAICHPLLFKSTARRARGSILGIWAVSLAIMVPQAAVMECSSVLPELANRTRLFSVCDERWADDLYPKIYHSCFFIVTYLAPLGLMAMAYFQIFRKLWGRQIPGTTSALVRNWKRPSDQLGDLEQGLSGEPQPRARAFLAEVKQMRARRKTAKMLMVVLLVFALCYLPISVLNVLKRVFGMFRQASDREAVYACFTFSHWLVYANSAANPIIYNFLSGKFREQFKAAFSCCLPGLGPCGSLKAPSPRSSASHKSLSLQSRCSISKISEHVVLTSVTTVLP
How it was run: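 Cell-based FLIPR assay measuring Ca2+ flux as the functional read-out of orexin receptor antagonism. Target is the human orexin receptor expressed in CHO-K1 cells.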

[2] = Unbound fraction in human plasma at 1 uM; type: ADME, cell-free
How it was run: (§1)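 Plasma protein binding measured at a compound concentration of 1 µM. Reported as percent unbound fraction in human, rat, dog and monkey plasma.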

[3] = Ratio of drug level in CSF to plasma in rat; type: ADME; conditions: CSF and plasma
Canis familiaris [4] = assay: Sleep promoting activity in beagle dog assessed as reduction of active wake at 0.01 and 0.05 mg/kg, po dosed for 5 consecutive days; type: functional, organism-based; set-up: dose 0.05 mg/kg; conditions: Canis lupus familiaris
How it was run: (§2)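 Beagles implanted with radio-telemetry ECoG/EMG transmitters received 0.01 and 0.05 mg/kg po or vehicle (20% Vitamin E TPGS). Balanced cross-over design over 5 consecutive days. Active wake, NREM I, NREM II (including delta sleep) and REM were scored as mean within-subject change versus vehicle.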

[5] = Oral bioavailability in Wistar Han rat at 10 mg/kg; type: ADME, organism-based; conditions: in vivo
How it was run: (§3)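 Pharmacokinetics in Wistar Han rats (n = 2) after intravenous and oral dosing. Oral dose was 10 mg/kg in PEG400:Tween80/water 40:10:50. IV dose was 2 mg/kg in DMSO/PEG400/water 20:60:20.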

Canis familiaris [6] = assay: Sleep promoting activity in beagle dog assessed as increase in non-REM NREM1 sleep at 0.01 and 0.05 mg/kg, po dosed for 5 consecutive days; type: functional, organism-based; set-up: dose 0.05 mg/kg; conditions: Canis lupus familiaris; how it was run: as §2
Rattus norvegicus [7] = assay: Sleep promoting activity in rat assessed as increase in REM sleep at 1 and 3 mg/kg, po dosed for 3 consecutive days measured after 2 hrs; type: functional, organism-based; set-up: dose 3 mg/kg
How it was run: (§4)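 Rats implanted with radio-telemetry ECoG/EMG transmitters and recorded while ambulatory. Dosed at 1 and 3 mg/kg po or with vehicle (20% Vitamin E TPGS) in a balanced cross-over over 3 consecutive days. Active wake, SWS and REM were scored in the 2 h after dosing as within-subject change versus vehicle.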

[8] = Half life in dog at 10 mg/kg, po or 2 mg/kg, iv; type: ADME, organism-based, Canis lupus familiaris; conditions: in vivo
How it was run: (§5)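 Dog pharmacokinetics determined after intravenous and oral administration.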

Mus musculus [9] = assay: Sleep promoting activity in mouse assessed as reduction of active wake at 30 mg/kg, po dosed for 5 consecutive days measured after 1 hr; type: functional, organism-based; set-up: dose 30 mg/kg
How it was run: (§6)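 Sleep architecture recorded in ambulatory mice (wild-type N = 7; OX2R KO N = 6) implanted with radio-telemetry transmitters for ECoG and EMG. Compound given at 30 mg/kg po; vehicle was 20% Vitamin E TPGS po. Balanced cross-over design over 5 consecutive treatment days. Read-out is mean within-subject change versus vehicle in active wake, SWS and REM.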

Mus musculus [10] = assay: Sleep promoting activity in OX2R knock out mouse with targeted disruption of the Hcrtr2 gene assessed as effect on REM sleep at 30 mg/kg, po dosed for 5 consecutive days measured after 1 hr; type: functional, organism-based; set-up: dose 30 mg/kg; how it was run: as §6
[11] = Solubility of the compound at pH 7.4; type: physicochemical; conditions: buffer
[12] = Clearance in dog at 10 mg/kg, po or 2 mg/kg, iv; type: ADME, organism-based, Canis lupus familiaris; conditions: in vivo; how it was run: as §5
[13] = Volume of distribution at steady state in Wistar Han rat at 10 mg/kg, po or 2 mg/kg, iv; type: ADME, organism-based; conditions: in vivo, read-out: Vdss; how it was run: as §3
Canis familiaris [14] = assay: Sleep promoting activity in beagle dog assessed as increase in REM sleep at 0.01 and 0.05 mg/kg, po dosed for 5 consecutive days; type: functional, organism-based; set-up: dose 0.05 mg/kg; conditions: Canis lupus familiaris; how it was run: as §2
[15] = Unbound fraction in dog plasma at 1 uM; type: ADME, cell-free, Canis lupus familiaris; how it was run: as §1
[16] = Solubility of the compound at pH 7; type: physicochemical; conditions: buffer, read-out: solubility
[17] = Half life in Wistar Han rat at 10 mg/kg, po or 2 mg/kg, iv; type: ADME, organism-based; conditions: in vivo; how it was run: as §3
Mus musculus [18] = assay: Sleep promoting activity in mouse assessed as effect on REM sleep at 30 mg/kg, po dosed for 5 consecutive days measured after 1 hr; type: functional, organism-based; set-up: dose 30 mg/kg; how it was run: as §6
[19] = Unbound fraction in rat plasma at 1 uM; type: ADME, cell-free; how it was run: as §1
[20] = Unbound fraction in monkey plasma at 1 uM; type: ADME, cell-free, Macaca mulatta; conditions: rhesus monkey; how it was run: as §1
[21] = Clearance in Wistar Han rat at 10 mg/kg, po or 2 mg/kg, iv; type: ADME, organism-based; conditions: in vivo; how it was run: as §3
Rattus norvegicus [22] = assay: Sleep promoting activity in rat assessed as increase in slow wave sleep at 1 and 3 mg/kg, po dosed for 3 consecutive days measured after 2 hrs; type: functional, organism-based; set-up: dose 3 mg/kg; how it was run: as §4
Mus musculus [23] = assay: Sleep promoting activity in mouse assessed as increase in slow wave sleep at 30 mg/kg, po dosed for 5 consecutive days measured after 1 hr; type: functional, organism-based; set-up: dose 30 mg/kg; how it was run: as §6
[24] = Lipophilicity, log D of the compound by HPLC method; type: physicochemical; conditions: read-out: logD
P-gp [25] = assay: Substrate activity at rat P-gp assessed as efflux ratio in cell based assay; type: ADME; conditions: not told
Rattus norvegicus [26] = assay: Sleep promoting activity in rat assessed as reduction of active wake at 1 and 3 mg/kg, po dosed for 3 consecutive days measured after 2 hrs; type: functional, organism-based; set-up: dose 3 mg/kg; how it was run: as §4
Canis familiaris [27] = assay: Sleep promoting activity in beagle dog assessed as increase in REM2 sleep at 0.01 and 0.05 mg/kg, po dosed for 5 consecutive days; type: functional, organism-based; set-up: dose 0.05 mg/kg; conditions: Canis lupus familiaris, in the assay text read “NREM2 sleep” for “REM2 sleep”; how it was run: as §2
[28] = Oral bioavailability in dog at 10 mg/kg; type: ADME, organism-based, Canis lupus familiaris; conditions: in vivo; how it was run: as §5
CHO-K1 = assay: Selectivity index, ratio of IC50 for human OX1R expressed in CHOK1 cells to IC50 for human OX2R expressed in CHOK1 cells by FLIPR assay; type: cell-based
How it was run: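 Ratio of OX1R FLIPR IC50 to OX2R FLIPR IC50. Both come from Ca2+-flux assays on human orexin receptors expressed in CHO-K1 cells, each averaged over n ≥ 2 experiments.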

Mus musculus [29] = assay: Sleep promoting activity in OX2R knock out mouse with targeted disruption of the Hcrtr2 gene assessed as effect on active wake at 30 mg/kg, po dosed for 5 consecutive days measured after 1 hr; type: functional, organism-based; set-up: dose 30 mg/kg; how it was run: as §6
Canis familiaris [30] = assay: Sleep promoting activity in beagle dog assessed as increase in delta sleep at 0.01 and 0.05 mg/kg, po dosed for 5 consecutive days; type: functional, organism-based; set-up: dose 0.05 mg/kg; conditions: Canis lupus familiaris; how it was run: as §2
Mus musculus [31] = assay: Sleep promoting activity in OX2R knock out mouse with targeted disruption of the Hcrtr2 gene assessed as effect on slow wave sleep at 30 mg/kg, po dosed for 5 consecutive days measured after 1 hr; type: functional, organism-based; set-up: dose 30 mg/kg; how it was run: as §6
[32] = Induction of CYP450 (unknown origin); type: ADME; conditions: human
[33] = Intrinsic clearance in human microsomes; type: ADME, Microsome
P-gp [34] = assay: Substrate activity at human P-gp assessed as efflux ratio in cell based assay; type: ADME; conditions: not told
Homo sapiens = organism: Homo sapiens; assay: Inhibition of CYP450 (unknown origin)
[35] = Volume of distribution at steady state in dog at 10 mg/kg, po or 2 mg/kg, iv; type: ADME, organism-based, Canis lupus familiaris; conditions: in vivo, read-out: Vdss; how it was run: as §5
[36] = Permeability in pig LLC-PK1 cells; type: ADME, cell-based, Sus scrofa; conditions: read-out: permeability
How it was run: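 Passive permeability measured in LLC-PK1 cells and expressed in cm/s.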

Q: Which IC50 [1] does the source give for C[C@@H]1CC[C@@H](Oc2cc(C#N)ccn2)CN1C(=O)c1ccccc1-c1ncccn1 here?
A: 4.9 µM

Q: What about the fraction unbound at 1 µM [2] of the same compound?
A: 0.028

Q: And the Kp [3]?
A: 0.1

Q: What about the Activity (Canis familiaris [4]) of the same compound?
A: Dose-dependent effect

Q: What about the bioavailability [5] of the same compound?
A: 80%

Q: What about the Activity (Canis familiaris [6]) of the same compound?
A: Dose-dependent effect

Q: And the Activity (Rattus norvegicus [7])?
A: Active

Q: And the half-life [8]?
A: 48 min

Q: And the Activity (Mus musculus [9])?
A: Active

Q: And the Activity (Mus musculus [10])?
A: inactive

Q: What about the solubility [11] of the same compound?
A: 250 µg/mL (≈ 626 µM)

Q: And the clearance [12]?
A: 15 mL/min/kg

Q: And the Vd [13]?
A: 1.3 L/kg

Q: And the Activity (Canis familiaris [14])?
A: Active

Q: And the fraction unbound at 1 µM [15]?
A: 0.166

Q: What about the solubility [16] of the same compound?
A: 183 µM (≈ 73.1 µg/mL)

Q: And the half-life [17]?
A: 258 min

Q: And the Activity (Mus musculus [18])?
A: inactive

Q: And the fraction unbound at 1 µM [19]?
A: 0.076

Q: And the fraction unbound at 1 µM [20]?
A: 0.239

Q: What about the clearance [21] of the same compound?
A: 37 mL/min/kg

Q: What about the Activity (Rattus norvegicus [22]) of the same compound?
A: Active

Q: What about the Activity (Mus musculus [23]) of the same compound?
A: Active

Q: And the logD [24]?
A: 2.9

Q: What about the efflux ratio (P-gp [25]) of the same compound?
A: 2.3

Q: And the Activity (Rattus norvegicus [26])?
A: Active

Q: And the Activity (Canis familiaris [27])?
A: Dose-dependent effect

Q: And the bioavailability [28]?
A: 53%

Q: And the Ratio IC50 (CHO-K1)?
A: 174

Q: What about the Activity (Mus musculus [29]) of the same compound?
A: inactive

Q: And the Activity (Canis familiaris [30])?
A: Dose-dependent effect

Q: What about the Activity (Mus musculus [31]) of the same compound?
A: inactive

Q: And the Activity [32]?
A: Not Active

Q: What about the CLint scaled [33] of the same compound?
A: 17 mL/min/kg

Q: And the efflux ratio (P-gp [34])?
A: 0.7

Q: And the inhibition (Homo sapiens)?
A: inactive

Q: And the Vd [35]?
A: 0.97 L/kg

Q: What about the Papp [36] of the same compound?
A: 33 ×10⁻⁶ cm/s
